Assay results from ChEMBL document CHEMBL3232936, “Synthesis, biological activity, distribution and membrane permeability of novel spiro-thiazines as potent neuroprotectors” (Eur J Med Chem, 2014).

How the values were obtained:
[1] = Apparent permeability of the compound across phospholipid vesicle-based barrier; format: physicochemical; conditions: not told
How it was run: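 Phospholipid vesicle-based barrier from egg phosphatidylcholine liposomes (6% w/v in phosphate buffer with 10% v/v ethanol), extruded onto 0.65 µm mixed cellulose ester filter inserts (0.33 cm²). Donor: compound in pH 7.4 phosphate buffer; acceptor: same buffer. Room temperature, no agitation, 12–24 h, inserts moved to fresh buffer. UV-absorbance read-out; Papp from steady-state flux under sink conditions; at least triplicate, mean ± SD.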

Brain [2] = assay: Inhibition of glutamate-induced [45Ca2+] uptake in synaptosomes in rat brain cortex assessed as biological activity coefficients (K43/21) after 5 mins by scintillation counting relative to control; format: functional, subcellular; design: concentration or dose not given beside the values
How it was run: (§1)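 Synaptosomal P2 fraction from brain cortex of 8–11-day-old rats, suspended in buffer A (132 mM NaCl, 5 mM KCl, 5 mM HEPES, pH 7.4) and kept at 0 °C. Glutamate-stimulated 45Ca2+ uptake with test compound, 5 min at 37 °C. Stopped by GF/B filtration, three washes with cold buffer B (145 mM KCl, 10 mM Tris, 5 mM Trilon B), scintillation counting. Initial screen at 100 µM; concentration dependence followed when inhibition reached 50% or more. MK-801 positive control.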

[3] = Partition coefficient, log D of the compound in hexane-buffer at pH 7.4 by isothermal saturation method; format: physicochemical
How it was run: (§2)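 Isothermal saturation method at 25 °C, partitioning between n-octanol or n-hexane and phosphate buffer pH 7.4 (KH2PO4, Na2HPO4, NaCl, NaN3). Compound concentrations measured spectrophotometrically against calibration curves; coefficient taken as the ratio of concentration in the organic phase to that in buffer.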

Brain [4] = assay: Inhibition of glutamate-induced [45Ca2+] uptake in synaptosomes in rat brain cortex after 5 mins by scintillation counting; format: functional, subcellular; how it was run: as §1
[5] = Partition coefficient, log D of the compound in n-octanol-buffer at pH 7.4 by isothermal saturation method; format: physicochemical; how it was run: as §2

Structure (SMILES)	Papp [1] [×10⁻⁶ cm/s]	logD [3]	IC50 (Brain [4]) [µM]	logD [5]	Activity (Brain [2]) [%]
Cc1ccc(NC2=NCCC3(CCCCC3)S2)cc1Cl	23.9	0.91	89.1	2.44	45.9
CNC1=NCCC2(CCCCC2)S1	2.7	0.91	–	0.88	134
CCNC1=NCCC2(CCCCC2)S1	8.78	0.72	–	1.38	65.3
O=C(NC1=NCCC2(CCCCC2)S1)c1ccccc1	3.18	1.51	–	1.55	78.1
Cc1cccc(C(C)C)c1NC1=NCCC2(CCCCC2)S1	9.04	1.5	20.9	2.36	5.4
CC(=O)c1cccc(NC2=NCCC3(CCCCC3)S2)c1	74.7	1.31	–	2.37	67.3
NC1=NCCC2(CCCCC2)S1	7.33	1.22	–	1.57	91.4
CCc1cccc(CC)c1NC1=NCCC2(CCCCC2)S1	21.6	1.28	7.9	1.88	3.5
Cc1cc(C)c(NC2=NCCC3(CCCCC3)S2)c(C)c1	11.3	1.48	9.3	2.05	2.6

The next lines start with results.

Papp [1] [×10⁻⁶ cm/s]	logD [3]	IC50 (Brain [4]) [µM]	logD [5]	Structure (SMILES)	Activity (Brain [2]) [%]
1.81	1.69	63.1	1.02	c1ccc(NC2=NCCC3(CCCCC3)S2)cc1	33.2
7.36	0.95	–	2.03	Fc1ccc(NC2=NCCC3(CCCCC3)S2)cc1Cl	81.5
1.72	–	–	1.96	Oc1ccc(NC2=NCCC3(CCCCC3)S2)cc1	73.5
15.7	1.45	6.2	1.57	CC(C)c1ccc(NC2=NCCC3(CCCCC3)S2)cc1	0
3.1	1.24	–	2.45	Clc1ccc(NC2=NCCC3(CCCCC3)S2)cc1Cl	76.9
1.11	1.45	85.1	0.8	COc1ccc(NC2=NCCC3(CCCCC3)S2)cc1	45.7
5.67	1.48	31.6	1.56	Cc1ccc(NC2=NCCC3(CCCCC3)S2)cc1	20.4
3.06	1.31	77.6	2.18	FC(F)(F)c1ccc(NC2=NCCC3(CCCCC3)S2)cc1	42.1
2.55	1.88	81.3	1.97	CC(=O)c1ccc(NC2=NCCC3(CCCCC3)S2)cc1	45.1
90.3	1.36	–	2.53	Brc1ccc(NC2=NCCC3(CCCCC3)S2)cc1	56.5
27.8	1.34	35.5	2.5	Clc1ccc(NC2=NCCC3(CCCCC3)S2)cc1	12.7
2.04	-0.52	–	1.88	Nc1ccc(NC2=NCCC3(CCCCC3)S2)cc1	115
41	1.75	11.7	2.31	CCc1ccc(NC2=NCCC3(CCCCC3)S2)cc1	0
